From ChEMBL document CHEMBL1140842 (J Med Chem, 2008)
In brackets after ≈: the same amount, converted by molar mass. Activity calls are given as the source filed them. No cut-off for these calls is given here.

Experiments:
CHO-K1 = assay: Selectivity index, ratio of IC50 for CHOK1 cells to IC50 for human NPC-TW01 cells; format: functional
How it was run: (§1)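 Selectivity index taken as the ratio between IC50 in the normal line (HUV-EC-C or CHO-K1) and IC50 in NPC-TW01. Each IC50 came from a 72 h MTT assay, with final concentrations of 0.5 nM to […].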

[1] = Solubility in PBS buffer; format: physicochemical
NCI-H838 = assay: Cytotoxicity against human NCI-H838 cells after 72 hrs by MTT assay; format: functional, cell-based; conditions: NCI-H838, 72 h
How it was run: (§2)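 2 × 10⁴ cells/well seeded 12 h before dosing; serial dilutions added at final 0.5 nM to […] for 72 h. Medium then replaced, MTT (5 mg/mL stock, 10 µL) added for 4 h at 37 °C, formazan dissolved in DMSO, absorbance read at 570 nm. Viability plotted against untreated control; IC50 = 50% growth inhibition. Means of at least three independent experiments.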

[2] = Cytotoxicity against human Hep3B cells after 72 hrs by MTT assay; format: functional, cell-based, Hep 3B2
A498 = assay: Cytotoxicity against human A498 cells after 72 hrs by MTT assay; format: functional, cell-based; conditions: A498, 72 h
[3] = Cytotoxicity against human MES-SA cells after 72 hrs by MTT assay; format: functional, cell-based; how it was run: as §2
HCT-116 = assay: Cytotoxicity against human HCT116 cells after 72 hrs by MTT assay; format: functional, cell-based; conditions: HCT-116, 72 h; how it was run: as §2
[4] = Cytotoxicity against human NPC-TW01 cells after 72 hrs by MTT assay; format: functional, cell-based; conditions: NPC-TW01, 72 h
How it was run: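 2 × 10⁴ cells/well seeded 12 h before dosing; serial dilutions added at final 0.5 nM to […] for 72 h. Medium then replaced, MTT (5 mg/mL stock, 10 µL) added for 4 h at 37 °C, formazan dissolved in DMSO, absorbance read at 570 nm. Means of at least three independent experiments.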

MKN-45 = assay: Cytotoxicity against human MKN45 cells after 72 hrs by MTT assay; format: functional, cell-based; conditions: MKN-45, 72 h
HUVEC [5] = assay: Cytotoxicity against HUVEC cells after 72 hrs by MTT assay; format: cell-based; conditions: Homo sapiens
[6] = Cytotoxicity against CHOK1 cells after 72 hrs by MTT assay; format: cell-based; conditions: Cricetulus griseus, CHO-K1, 72 h
HUVEC [7] = assay: Selectivity index, ratio of IC50 for HUVEC cells to IC50 for human NPC-TW01 cells; format: functional; how it was run: as §1
NPC-TW01 [8] = assay: Induction of apoptosis in human NPC-TW01 cells assessed as chromosomal condensation by fluorescence microscopy; format: functional, cell-based
How it was run: (§3)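 NPC-TW01 cells grown on coverslips and exposed to compound at 1 µM for 24 h, washed in PBS, then fixed in 4% paraformaldehyde. For tubulin, cells were permeabilized (0.1% Triton X-100), blocked (0.1% BSA), and incubated 45 min at room temperature with anti-β-tubulin (1:200), followed by PE-goat anti-mouse IgG (1:100). For chromosomes, cells were stained with Hoechst 33258. Imaged by laser-scanning confocal microscopy.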

NPC-TW01 [9] = assay: Induction of morphological changes in human NPC-TW01 cells assessed as microtubule aggregation around nuclei at 1 uM by confocal microscopy; format: functional, cell-based; how it was run: as §3

SMILES	solubility [1]	Selectivity Index (CHO-K1)	IC50 (NCI-H838)	IC50 [2]	IC50 (A498)	IC50 [3]	IC50 (HCT-116)	IC50 [4]	IC50 (MKN-45)	IC50 (HUVEC [5])	IC50 [6]	Selectivity Index (HUVEC [7])	Activity (NPC-TW01 [8])	Activity (NPC-TW01 [9])
CO[C@@H]1O[C@H](CO)[C@@H](O)[C@H](O)[C@H]1OCCCC(=O)O[C@@H](C(=O)O[C@H]1C[C@@]2(O)[C@@H](OC(=O)c3ccccc3)[C@@H]3[C@]4(OC(C)=O)CO[C@@H]4C[C@H](O)[C@@]3(C)C(=O)[C@H](OC(C)=O)C(=C1C)C2(C)C)[C@@H](NC(=O)c1ccccc1)c1ccccc1	80 µg/mL (≈ 71.7 µM)	> 780	374 nM	> 100000 nM	> 100000 nM	174 nM	480 nM	78 nM	> 100000 nM	> 100000 nM	> 100000 nM	> 780	–	–
CC(=O)O[C@H]1C(=O)[C@@]2(C)[C@H]([C@H](OC(=O)c3ccccc3)[C@]3(O)C[C@H](OC(=O)[C@H](O)[C@@H](NC(=O)c4ccccc4)c4ccccc4)C(C)=C1C3(C)C)[C@]1(OC(C)=O)CO[C@@H]1C[C@@H]2O [PACLITAXEL]	< 0.4 µg/mL	–	26 nM	7260 nM	8810 nM	8 nM	61 nM	–	89100 nM	5140 nM	16000 nM	–	–	–
CO[C@@H]1O[C@H](C(=O)O)[C@@H](O)[C@H](O)[C@H]1OCCCC(=O)O[C@@H](C(=O)O[C@H]1C[C@@]2(O)[C@@H](OC(=O)c3ccccc3)[C@@H]3[C@]4(OC(C)=O)CO[C@@H]4C[C@H](O)[C@@]3(C)C(=O)[C@H](OC(C)=O)C(=C1C)C2(C)C)[C@@H](NC(=O)c1ccccc1)c1ccccc1	137 µg/mL (≈ 121 µM)	2790	181 nM	> 100000 nM	> 100000 nM	201 nM	469 nM	67 nM	> 100000 nM	44000 nM	24000 nM	1520	–	–

The next lines start with results.

solubility [1]	SMILES	Selectivity Index (CHO-K1)	IC50 (NCI-H838)	IC50 [2]	IC50 (A498)	IC50 [3]	IC50 (HCT-116)	IC50 [4]	IC50 (MKN-45)	IC50 (HUVEC [5])	IC50 [6]	Selectivity Index (HUVEC [7])	Activity (NPC-TW01 [8])	Activity (NPC-TW01 [9])
104 µg/mL (≈ 90.9 µM)	CO[C@@H]1O[C@H](C(=O)O)[C@@H](O)[C@H](O)[C@H]1OC(=O)CCC(=O)O[C@@H](C(=O)O[C@H]1C[C@@]2(O)[C@@H](OC(=O)c3ccccc3)[C@@H]3[C@]4(OC(C)=O)CO[C@@H]4C[C@H](O)[C@@]3(C)C(=O)[C@H](OC(C)=O)C(=C1C)C2(C)C)[C@@H](NC(=O)c1ccccc1)c1ccccc1	> 670	267 nM	> 100000 nM	> 100000 nM	95 nM	452 nM	67 nM	> 100000 nM	> 100000 nM	> 100000 nM	> 670	–	–
53 µg/mL (≈ 46.9 µM)	CO[C@@H]1O[C@H](CO)[C@@H](O)[C@H](O)[C@H]1OC(=O)CCC(=O)O[C@@H](C(=O)O[C@H]1C[C@@]2(O)[C@@H](OC(=O)c3ccccc3)[C@@H]3[C@]4(OC(C)=O)CO[C@@H]4C[C@H](O)[C@@]3(C)C(=O)[C@H](OC(C)=O)C(=C1C)C2(C)C)[C@@H](NC(=O)c1ccccc1)c1ccccc1	> 250	82 nM	100000 nM	> 100000 nM	82 nM	100 nM	25 nM	> 100000 nM	> 100000 nM	> 100000 nM	> 250	Active	Active
